Test results from ChEMBL document CHEMBL3351543, “Novel Type of Prodrug Activation through a Long-Range O,N-Acyl Transfer: A Case of Water-Soluble CREB Inhibitor” (ACS Med Chem Lett, 2014).

Columns and labels:
[1] = Aqueous solubility in water; type: physicochemical
[2] = Inhibition of CREB (unknown origin) expressed in HEK293T cells assessed as reduction in CREB-mediated gene tanscription after 5 hrs by luciferase reporter gene assay; type: cell-based; settings: Homo sapiens, HEK-293T
Method in brief: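 CREB-Renilla luciferase reporter assay in living HEK 293T cells measuring CREB-mediated gene transcription. Highest concentration tested 50 μM. IC50 given as mean ± SD of at least two independent experiments.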

[3] = Inhibition of CREB (unknown origin) assessed as reduction in KIX-KID interaction after 20 to 24 hrs by renilla luciferase complementation assay; set-up: species or system Homo sapiens
Method in brief: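 In vitro Renilla luciferase complementation assay of KIX–KID interaction, run at 4 °C. Highest concentration tested 50 μM. IC50 given as mean ± SD of at least two independent experiments.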

[4] = Half life in PBS buffer at pH 7.4 at 4 degC by RP-HPLC method; type: ADME
[5] = Half life in PBS buffer at pH 6.01 by RP-HPLC method; type: ADME
Method in brief: (§1)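 Compound incubated in PBS at room temperature at pH 7.40, 6.98, 6.48 or 6.01. Aliquots taken at set times were analysed by RP-HPLC, and percent parent remaining was quantified per chromatogram. Data fitted to first-order kinetics to derive t1/2; mean ± SD of two independent experiments.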

[6] = Half life in PBS buffer at pH 7.4 by RP-HPLC method; type: ADME; method in brief: as §1
[7] = test system: MDA-MB-468; test: Growth inhibition of human MDA-MB-468 cells after 72 hrs by MTT assay; type: functional; settings: MDA-MB-468, 72 h
Method in brief: (§2)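 Cancer cells exposed to compounds for 72 h; growth measured by MTT assay. GI50 is the concentration giving 50% growth inhibition, highest concentration tested 100 μM. Mean ± SD of at least two independent experiments.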

[8] = Half life in Dulbecco's Modified eagle medium at pH 7.7 containing 10% fetal bovine serum; type: ADME; settings: cattle, Dulbecco's Modified Eagle medium with 10% fetal bovine serum
Method in brief: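 Compound incubated at 37 °C in DMEM with 10% FBS. At set times an aliquot was mixed with 9 volumes of acetonitrile to precipitate protein, and the supernatant was analysed by RP-HPLC with UV detection at 254 nm against an internal standard.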

[9] = Half life in PBS buffer at pH 6.98 by RP-HPLC method; type: ADME; method in brief: as §1
[10] = test system: MDA-MB-231; test: Growth inhibition of human MDA-MB-231 cells after 72 hrs by MTT assay; type: functional; settings: MDA-MB-231, 72 h; method in brief: as §2
[11] = test system: A549; test: Growth inhibition of human A549 cells after 72 hrs by MTT assay; type: functional, cell-based; settings: A549, 72 h; method in brief: as §2
[12] = Half life in PBS buffer at pH 6.48 by RP-HPLC method; type: ADME; method in brief: as §1
[13] = test system: HEK-293T; test: Inhibition of CREB in HEK293T cells assessed as reduction in forskolin-induced NR4A2 mRNA expression at 2.5 uM pre-incubated for 1 hrs before forskolin stimulation for 45 mins by RT-PCR method; type: cell-based; settings: Homo sapiens
Method in brief: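 HEK 293T cells pretreated with compounds for 1 h, then forskolin added for a further 45 min. Endogenous NR4A2 mRNA quantified by qRT-PCR as relative level; significance by Student's t test.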

[14] = test system: MCF7; test: Growth inhibition of human MCF7 cells after 72 hrs by MTT assay; type: functional; settings: MCF7, 72 h; method in brief: as §2
[15] = Retention time of the compound by HPLC method; type: physicochemical
[16] = Drug level in PBS buffer treated with 2-(3-(3-Aminopropoxy)-2-naphthamido)-5-chlorophenyl 3-(3-Aminopropoxy)-2-naphthoate dihydrochloride at room temperature assessed as compound formation; type: physicochemical; method in brief: as §1

| Compound | solubility [1] [µg/mL] | IC50 [2] [nM] | IC50 [3] [nM] | half-life [4] [h] | half-life [5] [h] | half-life [6] [h] | GI50 [7] [nM] | half-life [8] [h] | half-life [9] [h] | GI50 [10] [nM] | IC50 [11] [nM] | half-life [12] [h] | fold change (FC) [13] | GI50 [14] [nM] | Retention_time [15] [min] | Drug metabolism [16] |
| --- | --- | --- | --- | --- | --- | --- | --- | --- | --- | --- | --- | --- | --- | --- | --- | --- |
| Cl.NCCCOc1cc2ccccc2cc1C(=O)Nc1ccc(Cl)cc1OC(=O)c1cc2ccccc2cc1OCCCN | > 100000 | 2270 | 4400 | 24 | 7.46 | 0.455 | 330 | < 0.0833 | 0.628 | 1300 | 590 | 1.91 | 10 | – | – | – |
| COc1cc2ccccc2cc1C(=O)Nc1ccc(Cl)cc1O | – | > 50000 | > 50000 | – | – | – | > 100000 | – | – | > 100000 | > 100000 | – | – | > 100000 | – | – |
| COc1cc2ccccc2cc1C(=O)Nc1ccc(Cl)cc1OC(=O)c1cc2ccccc2cc1OC | < 100 | 1950 | 170 | – | – | – | 8110 | 20 | – | 23500 | 8780 | – | – | – | – | – |
| Cl.NCCCOc1cc2ccccc2cc1C(=O)NCCCOc1cc2ccccc2cc1C(=O)Nc1ccc(Cl)cc1O | 120 | 2220 | 19700 | – | – | – | 220 | – | – | 370 | 290 | – | 10 | 140 | 12.2 | metabolite_detected |
| NCCCOc1cc2ccccc2cc1C(=O)Nc1ccc(Cl)cc1O | – | 26200 | > 50000 | – | – | – | 1200 | – | – | 2190 | 2730 | – | – | 1850 | – | – |
| O=C(Nc1ccc(Cl)cc1)c1cc2ccccc2cc1O | – | 2290 | 2900 | – | – | – | 1460 | – | – | 2350 | 2900 | – | – | 2810 | – | – |
